Assay results as given in ChEMBL document CHEMBL1135575, “Synthesis and structure-activity relationships of 3-aryloxindoles: a new class of calcium-dependent, large conductance potassium (maxi-K) channel openers with neuroprotective properties” (J Med Chem, 2002).
Several values for one entry are separate records, joined by “and”; a condition that tells them apart may be missing. Identical values can stand only once.

Legend:
[1] = (§1) Effect on Maxi-K-Mediated outward current in Xenopus laevis oocytes expressing cloned mSlo maxi-K channels at 20 uM; format: functional, Oocyte
Method in brief: (§2)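 Two-electrode voltage clamp on Xenopus oocytes expressing cloned mSlo. Steps of 500–750 ms ran from a holding potential of -60 to +140 mV in 20 mV increments, without and with compound at 20 μM in the chamber. Each experiment ended with 10 min of 50 nM iberiotoxin, and that residual current was subtracted. The IbTx-sensitive current is given as % of drug-free control, from at least five oocytes.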

[2] = as §1; format: functional, Mus musculus, Oocyte; method in brief: as §2
Rattus norvegicus [3] = assay: Neocortical infarct volume after IV administration (2 hr post-MCAO) in 13 rats by method A at the dose 5.0 mg/kg; format: functional
Method in brief: (§3)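 Left MCA was permanently occluded by a subtemporal approach in male SHR (240–350 g) under ketamine/xylazine, with temperature kept at 36–38 °C. A single tail-vein bolus was given 2 h after occlusion, in vehicle of 2% DMSO and 98% propylene glycol. At 24 h the brain was perfused with 3% TTC, incubated 30 min at 37 °C and fixed. Neocortical infarct volume (mm3) was measured by planimetry of 2 mm slices and reported as mean (SE) and % reduction versus vehicle.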

Rattus norvegicus [4] = species on record: Rattus norvegicus; assay: Electrically stimulated [3H]glutamate release in hippocampal slices; format: functional, Hippocampus
Method in brief: (§4)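 Hippocampal wedges (350 μm) from male Sprague–Dawley rats were washed in Krebs buffer with adenosine deaminase. They were loaded with 5 μCi [3H]-glutamate for 30 min at 37 °C, then superfused and collected as 5 min fractions. Release was evoked by field stimulation (35 mA, 10 Hz, 2 ms pulses, 1 min) at fractions 3 (S1) and 13 (S2). Compound was present from 30 min before S2. Data are S2/S1 ratios, analysed by ANOVA with Newman–Keuls.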

Rattus norvegicus [5] = assay: Neocortical infarct volume after IV administration (2 hr post-MCAO) in 13 rats by method A at the dose 1.0 mg/kg; format: functional; method in brief: as §3
Rattus norvegicus [6] = assay: Neocortical infarct volume after IV administration (2 hr post-MCAO) in 9 rats by method A at the dose 0.1 mg/kg; format: functional; method in brief: as §3
Rattus norvegicus [7] = assay: Neocortical infarct volume after IV administration (2 hr post-MCAO) in 13 rats by method A at the dose 10.0 mg/kg; format: functional; method in brief: as §3
[8] = Effect on Maxi-K mediated outward current in Xenopus laevis oocytes expressing cloned mSlo maxi-K channels at 20 uM; format: functional, Mus musculus, Oocyte; method in brief: as §2
Rattus norvegicus [9] = assay: Neocortical infarct volume after IV administration (2 hr post-MCAO) in 9 rats by method B at the dose 0.1 mg/kg; format: functional
Rattus norvegicus [10] = species on record: Rattus norvegicus; assay: Electrically stimulated [3H]-glutamate release in hippocampal slices; format: functional, Hippocampus; method in brief: as §4
Rattus norvegicus [11] = assay: Plasma level concentration after IV administration (4.6 mg/kg) in male rats at 2 hours; format: functional, organism-based
Method in brief: (§5)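 Male Sprague–Dawley rats (ca. 225 g) got a tail-vein bolus of 2 mL/kg. Three animals per group were killed by CO2 at 0.25 and 2 h. Whole brain and blood were taken. Brain homogenates and plasma were extracted with CH3CN and assayed by HPLC with UV detection at 290 nm. Plasma is given in μg/mL and brain in μg/g wet weight, as mean ± SD.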

Rattus norvegicus [12] = assay: Brain level concentration after IV administration (4.6 mg/kg) in male rats at 2 hours; format: functional, organism-based; method in brief: as §5
Rattus norvegicus [13] = assay: Neocortical infarct volume after intraperitoneal administration (2 hr post-MCAO) in 9 rats by method A at the dose 10 mg/kg
Rattus norvegicus [14] = assay: Plasma level concentration after IV administration (4.6 mg/kg) in male rats at 0.25 hours; format: functional, organism-based; method in brief: as §5
Rattus norvegicus [15] = assay: Neocortical infarct volume after IV administration (2 hr post-MCAO) in 9 rats by method A at the dose 10.0 mg/kg; Toxic at 10.0% reduction level; settings: in vivo
Rattus norvegicus [16] = assay: Neocortical infarct volume after intraperitoneal administration (2 hr post-MCAO) in 11 rats by method B at the dose level 20(mg/kg).; format: functional
Method in brief: (§6)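 Permanent left MCA occlusion in male SHR (240–350 g) under ketamine/xylazine, at 36–38 °C. Compound was given intraperitoneally 2 h after occlusion in 2% DMSO/98% propylene glycol. At 24 h, infarcts were stained with 3% TTC perfusion, slices were cut at 2 mm, and neocortical infarct volume was measured by planimetry. Results are given as mean (SE) and % reduction versus vehicle from the same study.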

Rattus norvegicus [17] = assay: Neocortical infarct volume after IV administration (2 hr post-MCAO) in 9 rats by method A at the dose 0.03 mg/kg; format: functional; method in brief: as §3
Rattus norvegicus [18] = assay: Neocortical infarct volume after IV administration (2 hr post-MCAO) in 9 rats by method B at the dose 0.01 mg/kg
Rattus norvegicus [19] = assay: Brain level concentration after IV administration (4.6 mg/kg) in male rats at 0.25 hours; format: functional, organism-based; method in brief: as §5
Rattus norvegicus [20] = assay: Neocortical infarct volume after intraperitoneal administration (2 hr post-MCAO) in 11 rats by method B at the dose level 10(mg/kg).; format: functional; method in brief: as §6

Structure (SMILES)	Increase [1] [%]	other results
O=C1Nc2ccc(C(F)(F)F)cc2C1(O)c1cc(Cl)ccc1O (configuration not stated)	108	–
Nc1ccc(C2(O)C(=O)Nc3cc(C(F)(F)F)ccc32)c(O)c1 (configuration not stated)	–	Increase [2]: 92%
O=C1Nc2cc(C(F)(F)F)ccc2C1(O)c1ccc(Cl)cc1O (configuration not stated)	93	–
O=C1Nc2cc(C(F)(F)F)ccc2C1(O)c1ccccc1O (configuration not stated)	90	–
O=C1Nc2cc(C(F)(F)F)ccc2C1(O)c1cccc(Cl)c1O (configuration not stated)	116	–
CN1CCN(c2ccc(O)c(C3(O)C(=O)Nc4cc(C(F)(F)F)ccc43)c2)CC1 (configuration not stated)	91	–
COc1ccc(Cl)cc1[C@]1(O)C(=O)Nc2cc(C(F)(F)F)ccc21 (stereo in doubt; (+)-7c)	117	–
O=C1Nc2cc(C(F)(F)F)ccc2C1(O)c1cc(Br)ccc1O (configuration not stated)	89	–
O=C1Nc2cc(C(F)(F)F)ccc2C1(O)c1c(O)ccc2ccccc12 (configuration not stated)	116	–
O=C1Nc2cc(C(F)(F)F)ccc2C1(O)c1cc(Cl)cc(Cl)c1O (configuration not stated)	108	–
O=C1Nc2c(C(F)(F)F)cccc2C1(O)c1cc(Cl)ccc1O (configuration not stated)	122	–
O=C1Nc2cccc(C(F)(F)F)c2C1(O)c1cc(Cl)ccc1O (configuration not stated)	127	–
O=C1Nc2ccc([N+](=O)[O-])cc2C1(O)c1cc(Cl)ccc1O (configuration not stated)	78	–
O=C1Nc2cc(C(F)(F)F)ccc2[C@@]1(O)c1cc(Cl)ccc1O	123	–
O=C1Nc2cc(C(F)(F)F)ccc2C1(O)c1cc(-c2ccccc2)ccc1O (configuration not stated)	106	–
Cc1ccc2c(c1)C(O)(c1cc(Cl)ccc1O)C(=O)N2 (configuration not stated)	100	–
COc1ccc(Cl)cc1C1(O)C(=O)Nc2cc(C(F)(F)F)ccc21 (racemic)	120	–
O=C1Nc2cc(C(F)(F)F)cc(C(F)(F)F)c2C1(O)c1cc(Cl)ccc1O (configuration not stated)	127	–
COc1ccc(O)c(C2(O)C(=O)Nc3cc(C(F)(F)F)ccc32)c1 (configuration not stated)	81	–
Nc1cc(O)c(C2(O)C(=O)Nc3cc(C(F)(F)F)ccc32)cc1Cl (configuration not stated)	–	Increase [2]: 94%
O=c1[nH]c2cc(C(F)(F)F)ccc2n1-c1cc(Cl)ccc1O	132	–

Structure (SMILES)	Increase [1] [%]	other results
O=C1Nc2cc(C(F)(F)F)ccc2C1(O)c1cc(Cl)ccc1O (single isomer, unassigned; (-))	141	–
O=C1Nc2ccccc2C1(O)c1cc(Cl)ccc1O (configuration not stated)	95	–
O=C1Nc2cc(C(F)(F)F)ccc2C1(O)c1ccc(C(F)(F)F)cc1O (configuration not stated)	108	–
O=C1Nc2cc(C(F)(F)F)ccc2C1(O)c1cc(Cl)cc(I)c1O (configuration not stated)	124	–
O=C1Nc2cc(C(F)(F)F)ccc2C1(O)c1cc(Cl)c(Cl)cc1O (configuration not stated)	107	–
O=C1Nc2ccccc2C1c1cc(Cl)ccc1O (configuration not stated)	139	–
O=C1Nc2cc(C(F)(F)F)ccc2C1(O)c1cc(Cl)ccc1O (racemic) [listing 1 of 2 here]	131	Reduction (Rattus norvegicus [3]): 10%; Control (Rattus norvegicus [4]): 89% and 93%; Reduction (Rattus norvegicus [5]): 10%; Reduction (Rattus norvegicus [6]): 4%; Reduction (Rattus norvegicus [7]): 4%
COc1ccc(Cl)cc1C1C(=O)Nc2cc(C(F)(F)F)ccc21 (configuration not stated)	110	–
O=C1Nc2cc(Cl)cc(Cl)c2C1(O)c1cc(Cl)ccc1O (configuration not stated)	117	–
O=C1Nc2cc(C(F)(F)F)ccc2C1(O)c1cc(C(F)(F)F)ccc1O (configuration not stated)	130	–
COc1ccc(Cl)cc1[C@]1(O)C(=O)Nc2cc(C(F)(F)F)ccc21 (stereo in doubt; (-)-7c)	116	–
Cc1ccc(O)c(C2(O)C(=O)Nc3cc(C(F)(F)F)ccc32)c1 (configuration not stated)	106	–
COc1ccc(Cl)cc1C1(O)C(=O)Nc2ccc(C(F)(F)F)cc21 (configuration not stated)	–	Increase [8]: 109%
O=C1Nc2ccc(F)cc2C1(O)c1cc(Cl)ccc1O (configuration not stated)	106	–
O=C1Nc2cc(C(F)(F)F)ccc2C1c1cc(Cl)ccc1O (racemic)	–	Reduction (Rattus norvegicus [9]): 4% and 12%; Control (Rattus norvegicus [10]): 71%; Concentration (Rattus norvegicus [11]): 0.28 µg/mL; Concentration (Rattus norvegicus [12]): 0.23 µg/g; Reduction (Rattus norvegicus [13]): 26%; Concentration (Rattus norvegicus [14]): 3.3 µg/mL; Toxic (Rattus norvegicus [15]): Toxic; Reduction (Rattus norvegicus [16]): 9%; Reduction (Rattus norvegicus [17]): 18%; Reduction (Rattus norvegicus [6]; 0.1 mg/kg): 9% and 0% and 6%; Increase (Rattus norvegicus [18]): -7%; Increase [2]: 164%; Concentration (Rattus norvegicus [19]): 2.4 µg/g; Reduction (Rattus norvegicus [20]): 24%
O=C1Nc2cc(C(F)(F)F)ccc2C1(O)c1cc(F)ccc1O (configuration not stated)	97	–
O=C1Nc2cc(C(F)(F)F)ccc2C1(O)c1ccccc1 (configuration not stated)	87	–
O=C1Nc2cc(C(F)(F)F)ccc2C1(O)c1cccc(Cl)c1 (configuration not stated)	97	–
O=C1Nc2cc(C(F)(F)F)ccc2C1(O)c1cc(I)ccc1O (configuration not stated)	107	–
O=C1Nc2cc(C(F)(F)F)ccc2C1(O)c1cc(Cl)ccc1O (racemic) [listing 2 of 2 here]	–	Concentration (Rattus norvegicus [11]): 0.231 µg/mL; Concentration (Rattus norvegicus [12]): 0.87 µg/g; Concentration (Rattus norvegicus [14]): 1.2 µg/mL; Concentration (Rattus norvegicus [19]): 1.34 µg/g
